Consider 24 compounds from ChEMBL document CHEMBL5625229 (Eur J Med Chem, 2023).

pEC50: −log10 of the molar value.

Data set [1] is described as follows: Efflux ratio of apparent permeability across basal to apical membrane over apical to basal membrane in human Caco-2 cells at 100 uM incubated fro 120 mins by spectroscopy. The format is ADME, cell-based. In short, it runs like this: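 Caco-2 grown 21 days on Transwell filters, with TEER checked daily (above 1000 Ω taken as optimal). Washed in HBSS and equilibrated 30 min at 37 °C, then compound at 100 µM added to the donor side (apical or basolateral), with fresh HBSS on the receiver side, for 120 min at 37 °C. Acceptor concentration by UV spectroscopy gives Papp (nm/s). Ratio = Papp BA/AB, three experiments in duplicate.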
On the technique in general: Caco-2 cells form a polarised layer with tight junctions and transporters.

In data set [2] the target is Multidrug resistance-associated protein 1 (Homo sapiens, UniProt P33527). The experiment in a line: Inhibition of MRP1 (unknown origin) overexpressed in MDCK cells using Calcein-AM as substrate preincubated for 30 mins followed by substrate addition measured after 30 mins by fluorescence based assay. Format: cell-based. In short, it runs like this:
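MDCK-MRP1 cells, 30 000/well, grown overnight, then treated with compound (final 0.01 nM–100 µM, lower for very potent ones) in medium for 30 min at 37 °C. Calcein-AM added at 2.5 µM final for 30 min, then three ice-cold PBS washes. Fluorescence read at 485/535 nm against untreated cells. EC50 from fluorescence increase versus log dose, mean ± SEM of three experiments in duplicate.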

The target in data set [3] is T1, Broad substrate specificity ATP-binding cassette transporter ABCG2 (Homo sapiens, UniProt Q9UNQ0).
T1 sequence (Q9UNQ0 whole entry): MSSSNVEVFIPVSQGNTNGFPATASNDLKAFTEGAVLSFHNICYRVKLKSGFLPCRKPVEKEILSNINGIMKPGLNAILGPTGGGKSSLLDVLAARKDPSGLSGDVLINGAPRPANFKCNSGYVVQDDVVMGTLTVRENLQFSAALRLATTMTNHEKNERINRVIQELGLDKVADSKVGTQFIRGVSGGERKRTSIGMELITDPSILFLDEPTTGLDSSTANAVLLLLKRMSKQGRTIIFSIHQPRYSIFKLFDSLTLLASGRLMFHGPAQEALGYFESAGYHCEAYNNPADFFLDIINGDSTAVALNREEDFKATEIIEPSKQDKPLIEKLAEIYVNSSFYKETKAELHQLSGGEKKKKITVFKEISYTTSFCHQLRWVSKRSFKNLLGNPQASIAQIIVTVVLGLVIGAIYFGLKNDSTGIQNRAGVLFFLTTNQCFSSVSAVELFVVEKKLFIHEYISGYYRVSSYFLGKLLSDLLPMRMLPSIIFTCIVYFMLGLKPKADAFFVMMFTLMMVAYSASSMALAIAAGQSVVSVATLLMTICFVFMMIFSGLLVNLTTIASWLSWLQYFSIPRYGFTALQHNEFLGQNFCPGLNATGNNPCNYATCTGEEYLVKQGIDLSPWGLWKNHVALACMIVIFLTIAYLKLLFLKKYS
In words: Inhibition of BCRP (unknown origin) overexpressed in MDCK cells using Hoechst 33342 as substrate preincubated for 30 mins followed by substrate addition measured after 30 mins by fluorescence based assay. The format is cell-based.

Data set [4] concerns the target ATP-dependent translocase ABCB1 (Homo sapiens, UniProt P08183). In words: Inhibition of MDR1 (unknown origin) overexpressed in MDCK cells using Calcein-AM as substrate preincubated for 30 mins followed by substrate addition measured after 30 mins by fluorescence based assay. Format: cell-based.
Another data set has as its system HT-29. In words: Antiproliferative activity against human HT-29 cells at 1 to 10 uM incubated for 48 hrs relative to control. The format is functional. Conditions: dose 1-10 µM. Summed up: (§1)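 Compound alone (1 μM and 10 μM), 48 h, on HT29 or on HT29/DX (the latter kept in 100 nM doxorubicin to hold resistance). Cells seeded 10 000/well, compound added after 24 h. Viability by MTT (0.5 mg/mL, 3–4 h), formazan in DMSO/EtOH 1:1, absorbance 570/630 nm. Three independent experiments in duplicate.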

The nature of data set [5]: Antiproliferative activity against doxorubicin-resistant human HT-29 cells at 1 to 10 uM incubated for 48 hrs relative to control. The format is functional, doxorubicin-resistant human HT-29 cell. The following applies: dose 1-10 µM. Summed up:
as §1

A short description of data set [6]: Potentiation of DOX-induced cytotoxicity against doxorubicin-resistant human HT-29 cells assessed as reduction in cell viability at 10 uM incubated for 48 hrs relative to control. The format is functional, doxorubicin-resistant human HT-29 cell. Summed up: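 HT29/DX cells (10 000/well) were given compound at 1 or 10 µM together with 5 µM doxorubicin 24 h after seeding. After 48 h, viability by MTT (0.5 mg/mL, 3–4 h, 37 °C), read at 570/630 nm against untreated cells. Three independent experiments, technical duplicates; one-way ANOVA.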

As usually defined, the efflux ratio is the permeability from basolateral to apical divided by that in the opposite direction, in the common usage. What is called pEC50 is the negative decadic logarithm of the EC50, by convention in mol/L.

ATP-dependent translocase ABCB1, sequence (P08183 whole entry): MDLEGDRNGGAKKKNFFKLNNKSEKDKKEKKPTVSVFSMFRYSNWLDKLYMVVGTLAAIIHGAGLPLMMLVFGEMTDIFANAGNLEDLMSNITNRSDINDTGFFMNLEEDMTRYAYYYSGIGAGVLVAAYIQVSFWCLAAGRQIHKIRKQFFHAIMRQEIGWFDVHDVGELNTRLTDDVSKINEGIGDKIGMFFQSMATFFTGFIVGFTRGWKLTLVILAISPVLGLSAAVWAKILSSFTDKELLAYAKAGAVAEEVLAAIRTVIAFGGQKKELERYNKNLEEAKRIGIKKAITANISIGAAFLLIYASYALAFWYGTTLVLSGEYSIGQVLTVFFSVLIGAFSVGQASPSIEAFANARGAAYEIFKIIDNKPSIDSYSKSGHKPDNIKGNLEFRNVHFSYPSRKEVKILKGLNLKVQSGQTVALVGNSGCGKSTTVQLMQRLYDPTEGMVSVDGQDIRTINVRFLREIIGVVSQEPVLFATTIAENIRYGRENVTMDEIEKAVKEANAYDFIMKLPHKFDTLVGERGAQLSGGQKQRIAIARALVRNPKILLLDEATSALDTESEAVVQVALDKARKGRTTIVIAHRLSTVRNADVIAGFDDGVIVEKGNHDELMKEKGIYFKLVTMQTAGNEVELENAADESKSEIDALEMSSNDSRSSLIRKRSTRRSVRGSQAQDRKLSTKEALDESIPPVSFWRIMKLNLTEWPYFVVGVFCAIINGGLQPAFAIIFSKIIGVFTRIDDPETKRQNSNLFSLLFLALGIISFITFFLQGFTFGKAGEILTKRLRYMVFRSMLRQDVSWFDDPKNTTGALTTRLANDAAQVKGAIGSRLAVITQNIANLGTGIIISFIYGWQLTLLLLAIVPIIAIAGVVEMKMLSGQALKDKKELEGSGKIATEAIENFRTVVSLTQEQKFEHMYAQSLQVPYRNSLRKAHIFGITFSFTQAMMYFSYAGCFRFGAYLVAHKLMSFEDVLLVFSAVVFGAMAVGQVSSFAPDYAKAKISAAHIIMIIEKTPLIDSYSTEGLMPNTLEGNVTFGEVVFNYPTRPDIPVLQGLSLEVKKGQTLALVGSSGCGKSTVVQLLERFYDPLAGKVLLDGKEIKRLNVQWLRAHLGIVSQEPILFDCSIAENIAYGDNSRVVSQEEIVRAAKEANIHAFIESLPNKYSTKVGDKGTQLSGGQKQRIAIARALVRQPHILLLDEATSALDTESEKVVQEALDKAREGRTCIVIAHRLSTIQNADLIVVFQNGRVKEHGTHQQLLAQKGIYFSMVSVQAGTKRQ
Multidrug resistance-associated protein 1, sequence (P33527 whole entry): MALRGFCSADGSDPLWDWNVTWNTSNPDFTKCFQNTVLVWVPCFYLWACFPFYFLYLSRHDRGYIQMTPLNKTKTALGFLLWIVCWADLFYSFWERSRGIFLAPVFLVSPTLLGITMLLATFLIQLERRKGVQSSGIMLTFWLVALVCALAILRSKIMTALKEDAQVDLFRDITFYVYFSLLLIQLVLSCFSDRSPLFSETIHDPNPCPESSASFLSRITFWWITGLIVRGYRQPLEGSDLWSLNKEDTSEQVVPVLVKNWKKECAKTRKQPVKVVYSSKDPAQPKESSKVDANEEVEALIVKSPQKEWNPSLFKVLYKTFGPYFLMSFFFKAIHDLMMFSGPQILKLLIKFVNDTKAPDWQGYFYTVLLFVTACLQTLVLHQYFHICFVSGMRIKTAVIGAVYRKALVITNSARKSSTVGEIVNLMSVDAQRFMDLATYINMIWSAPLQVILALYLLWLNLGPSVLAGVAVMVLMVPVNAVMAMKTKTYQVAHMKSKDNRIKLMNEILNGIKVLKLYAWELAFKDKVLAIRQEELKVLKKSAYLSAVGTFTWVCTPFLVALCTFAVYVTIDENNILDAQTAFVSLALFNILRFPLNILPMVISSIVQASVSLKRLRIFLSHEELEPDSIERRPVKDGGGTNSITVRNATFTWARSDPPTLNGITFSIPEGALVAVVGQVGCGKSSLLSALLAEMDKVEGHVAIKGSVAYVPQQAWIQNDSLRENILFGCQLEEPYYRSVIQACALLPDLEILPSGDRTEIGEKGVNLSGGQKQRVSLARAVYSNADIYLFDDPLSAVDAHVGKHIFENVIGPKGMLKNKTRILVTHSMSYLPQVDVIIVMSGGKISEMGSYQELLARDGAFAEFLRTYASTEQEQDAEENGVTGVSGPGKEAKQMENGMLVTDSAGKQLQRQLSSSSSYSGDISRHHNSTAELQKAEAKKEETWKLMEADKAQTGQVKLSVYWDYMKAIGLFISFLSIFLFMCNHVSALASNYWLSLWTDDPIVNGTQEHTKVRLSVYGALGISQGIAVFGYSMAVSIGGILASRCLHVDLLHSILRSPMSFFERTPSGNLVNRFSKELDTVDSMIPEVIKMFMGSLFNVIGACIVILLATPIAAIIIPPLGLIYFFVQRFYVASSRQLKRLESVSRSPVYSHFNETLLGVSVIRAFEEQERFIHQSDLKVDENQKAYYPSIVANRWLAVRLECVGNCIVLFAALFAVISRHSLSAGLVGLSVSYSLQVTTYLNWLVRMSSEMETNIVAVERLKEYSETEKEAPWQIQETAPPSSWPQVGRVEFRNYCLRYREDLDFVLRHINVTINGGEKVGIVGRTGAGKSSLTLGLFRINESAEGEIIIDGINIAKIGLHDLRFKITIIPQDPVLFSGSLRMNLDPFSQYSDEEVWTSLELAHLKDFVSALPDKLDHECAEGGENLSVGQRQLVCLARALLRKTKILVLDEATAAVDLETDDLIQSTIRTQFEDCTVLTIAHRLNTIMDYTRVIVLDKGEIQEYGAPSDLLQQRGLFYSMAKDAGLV

With `COc1cc2c(cc1OC)CN(CCc1ccc(NC(=O)c3cc(OC)c(OC)cc3NC(=O)c3cnc4ccccc4c3)cc1)CC2`, the efflux ratio at 2 h, 100 µM in data set [1] is 22.
In the case of `COc1cc2c(cc1OC)CN(CCc1ccc(NC(=O)c3cccc4c(=O)c5cccc(OC)c5[nH]c34)cc1)CC2`, the pEC50 in data set [2] was less than 4.00.
As for `COc1cc2c(cc1OC)CN(CCc1ccc(-c3nnc(-c4c(OC)cccc4OC)o3)cc1)CC2`, the pEC50 in data set [2] and in data set [3] was less than 4.00 throughout.
Take `COc1cc2c(cc1OC)CN(CCc1ccc(-c3nnc(/C=C/c4cc(OC)c(OC)c(OC)c4)o3)cc1)CC2`: the pEC50 in data set [2] is less than 4.00.
For `COc1cc2c(cc1OC)CN(CCc1ccc(-c3nnc(-c4c(OC)c(OC)cc5ccccc45)o3)cc1)CC2`, the pEC50 in data set [4] is 7.34; in data set [2], less than 4.00; in data set [3] it was less than 4.00. In data set [1], the efflux ratio at 2 h, 100 µM stood at 9.7. For the same compound, the Activity (in the data set with HT-29; in data set [5]) was approximately 10% throughout.
`COc1cc2c(cc1OC)CN(CCc1ccc(-c3nnc(-c4cccc(OC)c4OC)o3)cc1)CC2`: the pEC50 in data set [4] was 6.40; in data set [2], less than 4.00; in data set [3] it was less than 4.00. The efflux ratio at 2 h, 100 µM in data set [1] was 6.8. Further, the Activity (in the data set with HT-29; in data set [5]) was approximately 10% throughout.
As to `COc1cc2c(cc1OC)CN(CCc1ccc(-n3nnnc3/C=C/c3cc(OC)c(OC)c(OC)c3)cc1)CC2`, the pEC50 was 5.28 in data set [4] and less than 4.00 in data set [2].
Regarding `COc1cc2c(cc1OC)CN(CCc1ccc(-n3nnc(-c4ccc(OC)c(OC)c4OC)n3)cc1)CC2`, the pEC50 in data set [4] was 6.26; in data set [2], less than 4.00.
In the case of `COc1cc2c(cc1OC)CN(CCc1ccc(-n3nnnc3-c3cc(OC)c(OC)c(OC)c3)cc1)CC2`, the values for the pEC50 in data set [4] and in data set [2] were 6.20 and 5.36, respectively.
Consider `COc1cc2c(cc1OC)CN(CCc1ccc(-n3nnnc3-c3c(OC)ccc4ccccc34)cc1)CC2`, for which the pEC50 in data set [4] was 6.12; in data set [2], less than 4.00.
For the compound `COc1cc2c(cc1OC)CN(CCc1ccc(-n3nnc(-c4c(OC)ccc5ccccc45)n3)cc1)CC2`, the results for the pEC50 in data set [4], in data set [2] and in data set [3] were 7.05, less than 4.00 and less than 4.00, respectively. Moreover, in data set [1], the efflux ratio at 2 h, 100 µM is 4.5. The Activity (in the data set with HT-29; in data set [5]) was approximately 10% in each case.
Take `COc1cc2c(cc1OC)CN(CCc1ccc(-n3nnc(/C=C/c4cc(OC)c(OC)c(OC)c4)n3)cc1)CC2`: the pEC50 is 7.92 in data set [4], less than 4.00 in data set [2] and 4.27 in data set [3]. In addition, in data set [1], the efflux ratio at 2 h, 100 µM was found to be 5.4. The Activity (with HT-29; in data set [5]) was approximately 10% throughout.
Take `COc1cc2c(cc1OC)CN(CCc1ccc(-c3nnc(-c4cc(OC)c(OC)c(OC)c4)o3)cc1)CC2`: the pEC50 in data set [4] is 7.15; in data set [2], less than 4.00.
Take `COc1cc2c(cc1OC)CN(CCc1ccc(-c3nnc(-c4ccc(OC)c(OC)c4OC)o3)cc1)CC2`: the pEC50 was 6.36 in data set [4], less than 4.00 in data set [2] and less than 4.00 in data set [3]. In addition, the efflux ratio at 2 h, 100 µM in data set [1] came to 6.5. For the same compound, the Activity (with HT-29; in data set [5]) was approximately 10% throughout.
Consider `COc1cc2c(cc1OC)CN(CCc1ccc(-n3nnnc3-c3c(OC)c(OC)cc4ccccc34)cc1)CC2`, for which the pEC50 was 5.97 in data set [4], less than 4.00 in data set [2] and less than 4.00 in data set [3]. Moreover, the efflux ratio at 2 h, 100 µM in data set [1] was determined as 3.3.
As for `COc1cc2c(cc1OC)CN(CCc1ccc(-n3nnc(-c4c(OC)c(OC)cc5ccccc45)n3)cc1)CC2`, the pEC50 in data set [4] is 6.59; in data set [2] it was less than 4.00.
Regarding `COc1cc2c(cc1OC)CN(CCc1ccc(-n3nnnc3-c3ccccc3OC)cc1)CC2`, the results for the negative logarithm of the EC50 (pEC50) in data set [4] and in data set [2] were 6.02 and less than 4.00, respectively.
Consider `COc1cc2c(cc1OC)CN(CCc1ccc(-n3nnc(-c4ccccc4OC)n3)cc1)CC2`, for which the negative-log EC50 (pEC50) in data set [4] was 7.09; in data set [2] it was less than 4.00.
On to `COc1cc2c(cc1OC)CN(CCc1ccc(-n3nnc(-c4cccc(OC)c4OC)n3)cc1)CC2`, for which the figures for the pEC50 in data set [4] and in data set [2] were 6.85 and less than 4.00, respectively.
Consider `COc1cc2c(cc1OC)CN(CCc1ccc(-n3nnc(-c4c(OC)cccc4OC)n3)cc1)CC2`, for which the pEC50 in data set [2] was less than 4.00.
Turning to `COc1cc2c(cc1OC)CN(CCc1ccc(-n3nnnc3-c3ccc(OC)c(OC)c3OC)cc1)CC2`, the values for the pEC50 in data set [4] and in data set [2] were 6.12 and 5.13, respectively.
`COc1cc2c(cc1OC)CN(CCc1ccc(-c3nnc(-c4ccccc4OC)o3)cc1)CC2`: the pEC50 in data set [4] was 7.72; in data set [2] it was less than 4.00; in data set [3] it was less than 4.00. In addition, the efflux ratio at 2 h, 100 µM in data set [1] is 6.3. Besides, the Activity in the data set with HT-29 is given as approximately 10%; in data set [5] it was approximately 10%; in data set [6] it was 64.3%.
On to `COc1cc2c(cc1OC)CN(CCc1ccc(-c3nnc(-c4c(OC)ccc5ccccc45)o3)cc1)CC2`, for which the pEC50 in data set [2] and in data set [3] was less than 4.00 in each case.
With `COc1cc2c(cc1OC)CN(CCc1ccc(-n3nnc(-c4cc(OC)c(OC)c(OC)c4)n3)cc1)CC2`, the values for the pEC50 in data set [4] and in data set [2] were 6.59 and less than 4.00, respectively.
